This note sets out measurements from ChEMBL document CHEMBL4330084, “Development of posaconazole-based analogues as hedgehog signaling pathway inhibitors” (Eur J Med Chem, 2019).

Each structure is given as a SMILES string. ≈ marks a conversion by molar mass, not a printed value.

A short description of data set [1]: Inhibition of hedgehog signaling pathway in mouse ASZ cells assessed as decrease in Gli1 mRNA expression after 48 hrs by qRT-PCR analysis. In kind it is cell-based. The method in brief:
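Murine BCC line ASZ (Ptch+/-), 80% confluent, seeded at 10,000 cells/well in 154CF medium (2% FBS), 24 h, then serum-free medium 24 h (37°C, 5% CO2). Treated 48 h with compound at 10–0.001 μM or DMSO vehicle. Gli1 mRNA measured by qRT-PCR against actin B internal control; concentrations lowering actin B were excluded. IC50 as mean ± SEM, repeat experiments in triplicate.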

In another data set the target is Cytochrome P450 3A4 (Homo sapiens, UniProt P08684). Nature of the data set: Inhibition of CYP3A4 in human liver microsomes by LC-MS/MS analysis.
Chain of Cytochrome P450 3A4 (P08684 whole entry): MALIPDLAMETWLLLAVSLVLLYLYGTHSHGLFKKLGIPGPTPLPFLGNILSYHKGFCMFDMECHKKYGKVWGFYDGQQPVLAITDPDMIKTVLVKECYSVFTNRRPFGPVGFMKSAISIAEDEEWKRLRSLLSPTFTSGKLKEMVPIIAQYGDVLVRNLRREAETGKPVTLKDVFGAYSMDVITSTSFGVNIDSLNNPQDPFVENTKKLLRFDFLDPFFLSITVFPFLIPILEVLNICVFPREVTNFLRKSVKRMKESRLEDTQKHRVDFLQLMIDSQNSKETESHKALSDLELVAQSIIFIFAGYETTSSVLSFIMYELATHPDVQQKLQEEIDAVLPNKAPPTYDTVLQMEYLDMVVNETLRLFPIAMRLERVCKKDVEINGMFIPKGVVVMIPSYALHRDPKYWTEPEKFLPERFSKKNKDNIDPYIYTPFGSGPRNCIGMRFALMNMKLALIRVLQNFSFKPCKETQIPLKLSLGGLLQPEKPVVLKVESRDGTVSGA
A short description of data set [2]: Half life in human liver microsomes at 1 uM by LC-MS/MS analysis.
Data set [3] is filed under the species Mus musculus. The data set is described as follows: Potency index, ratio of IC50 for PSZ to IC50 for test compound for inhibition of hedgehog signaling pathway in mouse ASZ cells assessed as decrease in Gli1 mRNA expression after 48 hrs by qRT-PCR analysis. It counts as cell-based.
Data set [4] is filed under the species Mus musculus. Nature of the data set: Inhibition of hedgehog signaling pathway in hedgehog-dependent mouse Ptch-CKO cells assessed as inhibition of cell growth.
The conditions of data set [5]: human, microsomes, 1 µM.
Data set [6] can be described thus: Kinetic solubility of compound in pH 7.4 PBS by LC-MS/MS analysis. The settings on record: for solubility kinetic: PBS, read-out: Kinetic_solubility. In kind it is physicochemical. The method in brief:
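Kinetic solubility in PBS, pH 7.4; run by a CRO (Pharmaron or Cyprotex) under its standard protocol.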

A further data set deals with hERG (KCNH2) (Homo sapiens, UniProt Q12809). Nature of the data set: Inhibition of human ERG expressed in CHO cells at 25 uM by electrophysiology assay relative to control. It counts as cell-based. The settings on record: CHO cells expressing human ERG.
Chain of hERG (KCNH2) (Q12809 whole entry): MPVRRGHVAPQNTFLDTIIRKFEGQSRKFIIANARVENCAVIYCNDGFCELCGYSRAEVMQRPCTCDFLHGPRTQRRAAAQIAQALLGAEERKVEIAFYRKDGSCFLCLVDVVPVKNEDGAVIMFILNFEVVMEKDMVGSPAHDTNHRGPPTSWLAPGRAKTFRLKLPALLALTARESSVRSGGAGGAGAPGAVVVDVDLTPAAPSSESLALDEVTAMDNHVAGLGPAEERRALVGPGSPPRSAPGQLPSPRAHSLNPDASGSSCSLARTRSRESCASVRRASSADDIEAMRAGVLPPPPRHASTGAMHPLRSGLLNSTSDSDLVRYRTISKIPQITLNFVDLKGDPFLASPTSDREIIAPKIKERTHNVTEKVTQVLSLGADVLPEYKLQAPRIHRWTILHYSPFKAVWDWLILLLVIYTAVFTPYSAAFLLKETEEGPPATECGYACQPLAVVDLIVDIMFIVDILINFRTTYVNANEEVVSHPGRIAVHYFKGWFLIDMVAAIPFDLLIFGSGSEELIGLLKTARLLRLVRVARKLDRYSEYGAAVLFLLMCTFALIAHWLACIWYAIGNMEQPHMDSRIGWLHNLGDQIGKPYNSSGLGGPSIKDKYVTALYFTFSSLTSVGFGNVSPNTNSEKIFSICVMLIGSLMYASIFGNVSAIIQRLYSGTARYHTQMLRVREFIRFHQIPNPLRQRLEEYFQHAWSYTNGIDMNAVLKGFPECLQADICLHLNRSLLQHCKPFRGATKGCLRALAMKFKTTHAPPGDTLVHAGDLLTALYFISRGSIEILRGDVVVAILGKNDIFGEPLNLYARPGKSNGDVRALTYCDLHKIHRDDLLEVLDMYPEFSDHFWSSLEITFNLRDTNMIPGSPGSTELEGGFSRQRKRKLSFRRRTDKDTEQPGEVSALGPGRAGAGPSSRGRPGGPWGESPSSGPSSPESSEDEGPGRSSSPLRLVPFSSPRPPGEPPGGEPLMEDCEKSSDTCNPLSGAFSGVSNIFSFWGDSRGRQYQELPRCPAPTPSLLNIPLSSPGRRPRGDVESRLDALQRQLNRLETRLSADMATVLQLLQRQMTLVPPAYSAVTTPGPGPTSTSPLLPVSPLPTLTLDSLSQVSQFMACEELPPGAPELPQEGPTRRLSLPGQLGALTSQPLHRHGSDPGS

With `C[C@]1(c2ccc(F)cc2F)C[C@H](COc2ccc(N3CCN(c4ccc(N)cc4)CC3)cc2)CO1`, the IC50 in data set [1] came out at 330 nM.

Turning to `CC[C@@H](C)n1ncn(-c2ccc(N3CCN(c4ccc(OC[C@@H]5CO[C@@](C)(c6ccc(F)cc6F)C5)cc4)CC3)cc2)c1=O`, the IC50 in data set [1] is 190 nM; at Cytochrome P450 3A4, above 20000 nM. The same compound returned a t1/2 in data set [2] of 1.03 h. Moreover, the Ratio IC50 in the data set listed under Mus musculus [3] was determined as 2.5. In addition, the 50% growth inhibitory concentration (GI50) in the data set listed under Mus musculus [4] came out at 610 nM. The compound further gave a CLH in data set [5] of 37.4 µL/min/mg.

Regarding `C[C@]1(c2ccc(F)cc2F)C[C@H](COc2ccc(N3CCN(c4ccc(-n5cnn(CCC(=O)O)c5=O)cc4)CC3)cc2)CO1`, the IC50 in data set [1] was determined as 32 nM.

Turning to `C[C@]1(c2ccc(F)cc2F)C[C@H](COc2ccc(N3CCN(c4ccc(NC(=O)NN)cc4)CC3)cc2)CO1`, in data set [1], the IC50 was 220 nM.

Consider `CC1(c2ccc(Cl)cc2Cl)OCC(COc2ccc(N3CCN(c4ccc(-n5cnn(CCC(=O)O)c5=O)cc4)CC3)cc2)O1` (centres undefined), for which the IC50 in data set [1] was 12 nM; against Cytochrome P450 3A4, above 20000 nM. Also, the solubility kinetic in data set [6] turned out to be 0.781 µM (≈ 0.511 µg/mL). The same compound had an inhibition at 25 µM against hERG (KCNH2) of 3.6%.

For the compound `CC[C@@H]([C@H](C)O)n1ncn(-c2ccc(N3CCN(c4ccc(OC[C@@H]5CO[C@@](Cn6cncn6)(c6ccc(F)cc6F)C5)cc4)CC3)cc2)c1=O` [POSACONAZOLE], in data set [1], the IC50 is 500 nM. For the same compound, the t1/2 in data set [2] was 1.8 h. Further, in data set [6] (buffer), the Kinetic_solubility came out at 0.781 µM. In addition, the inhibition at 25 µM against hERG (KCNH2) is 14.7%. Further, the CLH in data set [5] is 21.5 µL/min/mg.

Consider `C[C@]1(c2ccc(F)cc2F)C[C@H](COc2ccc(N3CCN(c4ccc(NC(=O)Oc5ccccc5)cc4)CC3)cc2)CO1`, for which the IC50 in data set [1] was above 10000 nM.

On to `C[C@]1(c2ccc(F)cc2F)C[C@H](COc2ccc(N3CCN(c4ccc(-n5cnn(CCCO)c5=O)cc4)CC3)cc2)CO1`, for which, in data set [1], the concentration for half-maximal inhibition (IC50) was 20 nM. Further, in data set [6], the solubility kinetic was 1.56 µM (≈ 0.945 µg/mL).

Regarding `C[C@]1(c2ccc(F)cc2F)C[C@H](COc2ccc(N3CCN(c4ccc(-n5cnn(CC(=O)O)c5=O)cc4)CC3)cc2)CO1`, in data set [1], the half-maximal inhibitory concentration (IC50) was determined as 150 nM.

Regarding `C[C@]1(c2ccc(F)cc2F)C[C@H](COc2ccc(N3CCN(c4ccc(NC(=O)c5cccnc5)cc4)CC3)cc2)CO1`, the half-maximal inhibitory concentration (IC50) in data set [1] was above 10000 nM. For the same compound, the solubility kinetic in data set [6] turned out to be 1.56 µM (≈ 0.912 µg/mL).

Turning to `CC(=O)c1cccc(C(=O)Nc2ccc(N3CCN(c4ccc(OC[C@@H]5CO[C@@](C)(c6ccc(F)cc6F)C5)cc4)CC3)cc2)c1`, the figures for the IC50 (in data set [1]; on Cytochrome P450 3A4) were 24 nM and above 20000 nM, respectively. For the same compound, in data set [2], the t1/2 came to 1.92 h. Also, the solubility kinetic in data set [6] worked out at 3.13 µM (≈ 1.96 µg/mL). The same compound displayed an inhibition at 25 µM against hERG (KCNH2) of 4.2%. The CLH in data set [5] was determined as 20 µL/min/mg.

Compound `CCC(C)n1ncn(-c2ccc(N3CCN(c4ccc(OCC5COC(Cn6cncn6)(c6ccc(Cl)cc6Cl)O5)cc4)CC3)cc2)c1=O` (centres undefined) [ITRACONAZOLE] displayed a t1/2 in data set [2] of 0.45 h. Also, the solubility kinetic in data set [6] stood at 0.8 µM (≈ 0.565 µg/mL). The inhibition at 25 µM at hERG (KCNH2) was below 1%.

In the case of `C[C@]1(c2ccc(F)cc2F)C[C@H](COc2ccc(N3CCN(c4ccc([N+](=O)[O-])cc4)CC3)cc2)CO1`, in data set [1], the concentration for half-maximal inhibition (IC50) came to 740 nM.

As to `C[C@]1(c2ccc(F)cc2F)C[C@H](COc2ccc(N3CCN(c4ccc(-n5cn[nH]c5=O)cc4)CC3)cc2)CO1`, in data set [1], the IC50 worked out at 190 nM.

Turning to `C[C@]1(c2ccc(F)cc2F)C[C@H](COc2ccc(N3CCN(c4ccc(NC(=O)c5cccc(O)c5)cc4)CC3)cc2)CO1`, the IC50 in data set [1] was 190 nM. In data set [2], this compound displayed a t1/2 above 3 h. Moreover, the solubility kinetic in data set [6] worked out at 3.13 µM (≈ 1.88 µg/mL). Moreover, the CLH in data set [5] was determined as 2.23 µL/min/mg.
